Calls of active or inactive are those of the source. The rule behind the calls is not given here.
Tests used:
[1] = tested on: Salmonella enterica subsp. enterica serovar Paratyphi B; experiment: Antimicrobial activity against Salmonella paratyphi B at 1 mg/disc after 24 hrs by disc diffusion assay; format: functional
Procedure, shortened: (§1)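 Disc diffusion on Mueller Hinton agar. Inoculum was grown in MHB for 24 h at 37 °C, swabbed onto the plates and dried for 10 min. Discs with 1 mg compound were left 30 min at room temperature for diffusion, then incubated at 37 °C for 24 h. Inhibition zone was read in mm; run twice. Solvent was the negative control, streptomycin the positive control.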

[2] = tested on: Salmonella enterica subsp. enterica serovar Paratyphi B; experiment: Antimicrobial activity against Salmonella paratyphi B after 24 hrs by two fold dilution method; format: functional
Procedure, shortened: (§2)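 Broth two-fold serial dilution in 96-well plates from 1000 to 7.81 µg/mL, compound in DMSO (2%). Inoculum was grown in MHB for 24 h at 37 °C; plates were incubated 24 h at 37 °C. 5 µL of broth was spotted onto MHA; MIC was the lowest concentration with no visible growth on agar. Streptomycin was the positive control.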

[3] = tested on: Klebsiella aerogenes; experiment: Bactericidal activity against Enterobacter aerogenes MTCC 111 after 24 hrs by two fold dilution method; format: functional; conditions: MTCC 111, 24 h
Procedure, shortened: (§3)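 Tubes held 5 mL MHB with two-fold dilutions from 1000 to 7.81 µg/mL and were inoculated with 5 × 10^5 to 1 × 10^6 cells in 0.1 mL MHB, incubated without shaking. Turbidity was checked at 20 h, tubes vortexed and re-incubated 4 h.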

[4] = tested on: Malassezia pachydermatis; experiment: Antimicrobial activity against Malassezia pachydermatis at 1 mg/disc after 24 hrs by disc diffusion assay; format: functional
[5] = tested on: Bacillus subtilis; experiment: Bactericidal activity against Bacillus subtilis MTCC 441 after 24 hrs by two fold dilution method; format: functional; conditions: MTCC 441, 24 h; procedure, shortened: as §3
[6] = tested on: Micrococcus luteus; experiment: Bactericidal activity against Micrococcus luteus MTCC 106 after 24 hrs by two fold dilution method; format: functional; conditions: MTCC 106, 24 h; procedure, shortened: as §3
[7] = tested on: Micrococcus luteus; experiment: Antimicrobial activity against Micrococcus luteus MTCC 106 after 24 hrs by two fold dilution method; format: functional; conditions: MTCC 106, 24 h; procedure, shortened: as §2
[8] = tested on: Salmonella typhimurium; experiment: Bactericidal activity against Salmonella typhimurium MTCC 1251 after 24 hrs by two fold dilution method; format: functional, Salmonella enterica subsp. enterica serovar Typhimurium; conditions: Salmonella enterica, MTCC 1251, 24 h; procedure, shortened: as §3
[9] = tested on: Klebsiella pneumoniae; experiment: Antimicrobial activity against Klebsiella pneumoniae MTCC 109 at 1 mg/disc after 24 hrs by disc diffusion assay; format: functional; procedure, shortened: as §1
[10] = tested on: Bacillus subtilis; experiment: Antimicrobial activity against Bacillus subtilis MTCC 441 at 1 mg/disc after 24 hrs by disc diffusion assay; format: functional; procedure, shortened: as §1
[11] = tested on: Micrococcus luteus; experiment: Antimicrobial activity against Micrococcus luteus MTCC 106 at 1 mg/disc after 24 hrs by disc diffusion assay; format: functional; procedure, shortened: as §1
[12] = tested on: Candida albicans; experiment: Antimicrobial activity against Candida albicans MTCC 227 at 1 mg/disc after 24 hrs by disc diffusion assay; format: functional
[13] = tested on: Klebsiella aerogenes; experiment: Antimicrobial activity against Enterobacter aerogenes MTCC 111 at 1 mg/disc after 24 hrs by disc diffusion assay; format: functional; procedure, shortened: as §1
[14] = tested on: Candida albicans; experiment: Fungicidal activity against Candida albicans MTCC 227 after 48 to 72 hrs by two fold dilution method; format: functional
[15] = tested on: Staphylococcus aureus; experiment: Antimicrobial activity against methicillin-resistant Staphylococcus aureus MTCC 96 after 24 hrs by two fold dilution method; format: functional; conditions: MTCC 96, 24 h; procedure, shortened: as §2
[16] = tested on: Shigella flexneri; experiment: Bactericidal activity against Shigella flexneri MTCC 1457 after 24 hrs by two fold dilution method; format: functional; conditions: MTCC 1457, 24 h; procedure, shortened: as §3
[17] = tested on: Shigella flexneri; experiment: Antimicrobial activity against Shigella flexneri MTCC 1457 at 1 mg/disc after 24 hrs by disc diffusion assay; format: functional; procedure, shortened: as §1
[18] = tested on: Proteus vulgaris; experiment: Bactericidal activity against Proteus vulgaris MTCC 1771 after 24 hrs by two fold dilution method; format: functional; conditions: MTCC 1771, 24 h; procedure, shortened: as §3
[19] = tested on: Pseudomonas aeruginosa; experiment: Antimicrobial activity against Pseudomonas aeruginosa MTCC 741 after 24 hrs by two fold dilution method; format: functional; conditions: MTCC 741, 24 h; procedure, shortened: as §2
[20] = tested on: Proteus vulgaris; experiment: Antimicrobial activity against Proteus vulgaris MTCC 1771 at 1 mg/disc after 24 hrs by disc diffusion assay; format: functional; procedure, shortened: as §1
[21] = tested on: Shigella flexneri; experiment: Antimicrobial activity against Shigella flexneri MTCC 1457 after 24 hrs by two fold dilution method; format: functional; conditions: MTCC 1457, 24 h; procedure, shortened: as §2
[22] = tested on: Malassezia pachydermatis; experiment: Fungicidal activity against Malassezia pachydermatis after 48 to 72 hrs by two fold dilution method; format: functional
[23] = tested on: Klebsiella pneumoniae; experiment: Antimicrobial activity against Klebsiella pneumoniae MTCC 109 after 24 hrs by two fold dilution method; format: functional; conditions: MTCC 109, 24 h; procedure, shortened: as §2
[24] = tested on: Proteus vulgaris; experiment: Antimicrobial activity against Proteus vulgaris MTCC 1771 after 24 hrs by two fold dilution method; format: functional; conditions: MTCC 1771, 24 h; procedure, shortened: as §2
[25] = tested on: Candida albicans; experiment: Antimicrobial activity against Candida albicans MTCC 227 after 48 to 72 hrs by two fold dilution method; format: functional
Procedure, shortened: (§4)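 Yeast was grown in Sabouraud dextrose broth at 28 °C for 48 h and tested per CLSI reference methods. Two-fold serial dilutions from 1000 to 7.81 µg/mL, compound in DMSO (2%), in 96-well plates, incubated 48–72 h at 28 °C. MIC was the lowest concentration with no visible fungal growth. Ketoconazole was the positive control.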

[26] = tested on: Staphylococcus aureus; experiment: Antimicrobial activity against Staphylococcus aureus MTCC 96 after 24 hrs by two fold dilution method; format: functional; conditions: MTCC 96, 24 h; procedure, shortened: as §2
[27] = tested on: Bacillus subtilis; experiment: Antimicrobial activity against Bacillus subtilis MTCC 441 after 24 hrs by two fold dilution method; format: functional; conditions: MTCC 441, 24 h; procedure, shortened: as §2
[28] = tested on: Klebsiella pneumoniae; experiment: Bactericidal activity against Klebsiella pneumoniae MTCC 109 after 24 hrs by two fold dilution method; format: functional; conditions: MTCC 109, 24 h; procedure, shortened: as §3
[29] = tested on: Salmonella typhimurium; experiment: Antimicrobial activity against Salmonella typhimurium MTCC 1251 at 1 mg/disc after 24 hrs by disc diffusion assay; format: functional, Salmonella enterica subsp. enterica serovar Typhimurium; procedure, shortened: as §1
[30] = tested on: Malassezia pachydermatis; experiment: Antimicrobial activity against Malassezia pachydermatis after 48 to 72 hrs by two fold dilution method; format: functional; procedure, shortened: as §4
[31] = tested on: Klebsiella aerogenes; experiment: Antimicrobial activity against Enterobacter aerogenes MTCC 111 after 24 hrs by two fold dilution method; format: functional; conditions: MTCC 111, 24 h; procedure, shortened: as §2
[32] = tested on: Staphylococcus aureus; experiment: Bactericidal activity against Staphylococcus aureus MTCC 96 after 24 hrs by two fold dilution method; format: functional; conditions: MTCC 96, 24 h; procedure, shortened: as §3
[33] = tested on: Staphylococcus aureus; experiment: Antimicrobial activity against Staphylococcus aureus MTCC 96 at 1 mg/disc after 24 hrs by disc diffusion assay; format: functional; procedure, shortened: as §1
[34] = tested on: Staphylococcus aureus; experiment: Antimicrobial activity against […] Staphylococcus aureus MTCC 96 at 1 mg/disc after 24 hrs by disc diffusion assay; format: functional; procedure, shortened: as §1
[35] = tested on: Salmonella typhimurium; experiment: Antimicrobial activity against Salmonella typhimurium MTCC 1251 after 24 hrs by two fold dilution method; format: functional, Salmonella enterica subsp. enterica serovar Typhimurium; conditions: Salmonella enterica, MTCC 1251, 24 h; procedure, shortened: as §2
[36] = tested on: Pseudomonas aeruginosa; experiment: Bactericidal activity against Pseudomonas aeruginosa MTCC 741 after 24 hrs by two fold dilution method; format: functional; conditions: MTCC 741, 24 h; procedure, shortened: as §3
[37] = tested on: Salmonella enterica subsp. enterica serovar Paratyphi B; experiment: Bactericidal activity against Salmonella paratyphi B after 24 hrs by two fold dilution method; format: functional; procedure, shortened: as §3
[38] = tested on: Staphylococcus aureus; experiment: Bactericidal activity against methicillin-resistant Staphylococcus aureus MTCC 96 after 24 hrs by two fold dilution method; format: functional; conditions: MTCC 96, 24 h; procedure, shortened: as §3
[39] = tested on: Pseudomonas aeruginosa; experiment: Antimicrobial activity against Pseudomonas aeruginosa MTCC 741 at 1 mg/disc after 24 hrs by disc diffusion assay; format: functional; procedure, shortened: as §1

Structure (SMILES) | inhibition zone (IZ) [1] [mm] | MIC [2] [µg/mL] | MBC [3] [µg/mL] | inhibition zone (IZ) [4] | MBC [5] [µg/mL] | MBC [6] [µg/mL] | MIC [7] [µg/mL] | MBC [8] [µg/mL] | inhibition zone (IZ) [9] | inhibition zone (IZ) [10] | inhibition zone (IZ) [11] | inhibition zone (IZ) [12] | inhibition zone (IZ) [13] | MFC [14] [µg/mL] | inhibition zone (IZ) [17] | inhibition zone (IZ) [20] | inhibition zone (IZ) [29] [mm] | inhibition zone (IZ) [33] [mm] | inhibition zone (IZ) [34] | inhibition zone (IZ) [39] | other results
C[C@H](N[C@H](C)c1ccccc1)[C@H](O)c1ccccc1.Cl | 14 | 125 | 250 | 15 mm | 125 | 250 | 125 | 500 | 13 mm | 14 mm | 14 mm | 14 mm | 13 mm | 125 | 16 mm | 12 mm | 11 | 16 | 11 mm | 16 mm | MIC [15]: 250 µg/mL; MBC [16]: 500 µg/mL; MBC [18]: 500 µg/mL; MIC [19]: 62.5 µg/mL; MIC [21]: 250 µg/mL; MFC [22]: 125 µg/mL; MIC [23]: 250 µg/mL; MIC [24]: 250 µg/mL; MIC [25]: 125 µg/mL; MIC [26]: 62.5 µg/mL; MIC [27]: 125 µg/mL; MBC [28]: 500 µg/mL; MIC [30]: 125 µg/mL; MIC [31]: 125 µg/mL; MBC [32]: 62.5 µg/mL; MIC [35]: 250 µg/mL; MBC [36]: 125 µg/mL; MBC [37]: 250 µg/mL; MBC [38]: 500 µg/mL
COc1ccc([C@@H](C)N[C@@H](C)[C@H](O)c2ccccc2)cc1.Cl | 16 | 125 | 125 | 18 mm | 250 | 250 | 125 | 500 | 18 mm | 14 mm | 15 mm | 17 mm | 14 mm | 62.5 | 18 mm | 17 mm | 13 | 15 | 15 mm | 15 mm | MIC [15]: 125 µg/mL; MBC [16]: 31.2 µg/mL; MBC [18]: 62.5 µg/mL; MIC [19]: 125 µg/mL; MIC [21]: 31.2 µg/mL; MFC [22]: 62.5 µg/mL; MIC [23]: 62.5 µg/mL; MIC [24]: 62.5 µg/mL; MIC [25]: 62.5 µg/mL; MIC [26]: 125 µg/mL; MIC [27]: 125 µg/mL; MBC [28]: 125 µg/mL; MIC [30]: 62.5 µg/mL; MIC [31]: 125 µg/mL; MBC [32]: 250 µg/mL; MIC [35]: 250 µg/mL; MBC [36]: 250 µg/mL; MBC [37]: 125 µg/mL; MBC [38]: 250 µg/mL
CC[C@@H](C)N[C@@H](C)[C@H](O)c1ccccc1.Cl (mixture of isomers) | 10 | – | – | inactive | – | – | – | – | inactive | inactive | inactive | inactive | inactive | – | inactive | inactive | 10 | 10 | inactive | inactive | –

From ChEMBL document CHEMBL3352188, “Synthesis, antimicrobial and molecular docking studies of enantiomerically pure N-alkylated β-amino alcohols from phenylpropanolamines” (2014)
